ChEMBL document CHEMBL3769392, “Synthesis, antiproliferative activities, and computational evaluation of novel isocoumarin and 3,4-dihydroisocoumarin derivatives” (Eur J Med Chem, 2016)
Converted amounts (≈) assume the structure as drawn.

Experiments:
[1] = test system: 786-0; assay: Antiproliferative activity against human 786-0 cells after 48 hrs by SRB assay; type: functional; settings: 786-0, 48 h
Procedure, shortened: (§1)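 Cells kept in RPMI 1640 with 5% FBS and 1% penicillin/streptomycin at 37 °C, 5% CO2, and used at passages 5–12. Seeded at 3 to 5 x 10^4 cells/mL and exposed 48 h to 0.25, 2.5, 25 and 250 µg/mL in DMSO/RPMI (final DMSO ≤ 0.25%). Doxorubicin 0.025–25 µg/mL served as positive control. Fixed with 50% TCA at T0 and at endpoint, SRB protein read at 540 nm. Growth was T0-corrected and GI50 taken by non-linear regression.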

[2] = test system: NCI-H460; assay: Antiproliferative activity against human NCI-H460 cells after 48 hrs by SRB assay; type: functional; settings: NCI-H460, 48 h; procedure, shortened: as §1
[3] = test system: HaCaT; assay: Selectivity index, ratio of GI50 for human HaCaT cells to GI50 for human MCF7 cells; type: functional
[4] = Antiproliferative activity against human PC3 cells after 48 hrs by SRB assay; type: functional; settings: PC-3, 48 h; procedure, shortened: as §1
[5] = test system: MCF7; assay: Antiproliferative activity against human MCF7 cells after 48 hrs by SRB assay; type: functional; settings: MCF7, 48 h; procedure, shortened: as §1
[6] = Antiproliferative activity against human NCI-ADR-RES cells after 48 hrs by SRB assay; type: functional; procedure, shortened: as §1
[7] = test system: HaCaT; assay: Selectivity index, ratio of GI50 for human HaCaT cells to GI50 for human PC3 cells; type: functional
[8] = Cytotoxicity against human HaCaT cells after 48 hrs by SRB assay; type: cell-based; procedure, shortened: as §1
[9] = test system: HT-29; assay: Antiproliferative activity against human HT-29 cells after 48 hrs by SRB assay; type: functional; settings: HT-29, 48 h; procedure, shortened: as §1
[10] = test system: U-251; assay: Antiproliferative activity against human U251 cells after 48 hrs by SRB assay; type: functional; settings: U-251, 48 h; procedure, shortened: as §1
[11] = test system: HaCaT; assay: Selectivity index, ratio of GI50 for human HaCaT cells to GI50 for human HT-29 cells; type: functional
[12] = test system: HaCaT; assay: Selectivity index, ratio of GI50 for human HaCaT cells to GI50 for human 786-0 cells; type: functional
[13] = test system: NCI-H460; assay: Selectivity index, ratio of GI50 for human HaCaT cells to GI50 for human NCI-H460 cells; type: functional
[14] = test system: HaCaT; assay: Selectivity index, ratio of GI50 for human HaCaT cells to GI50 for human U251 cells; type: functional
[15] = test system: HaCaT; assay: Selectivity index, ratio of GI50 for human HaCaT cells to GI50 for human NCI-ADR-RES cells; type: functional

SMILES	GI50 [1]	GI50 [2]	RatioGI50 [3]	GI50 [4]	GI50 [5]	GI50 [6]	RatioGI50 [7]	GI50 at 48 h [8]	GI50 [9]	GI50 [10]	RatioGI50 [11]	RatioGI50 [12]	RatioGI50 [13]	RatioGI50 [14]	RatioGI50 [15]
COc1ccc2c(c1)C(=O)OC(CO)C2 (racemic)	≥ 250 µg/mL	≥ 250 µg/mL	>1	175 µg/mL (≈ 842 µM)	250 µg/mL (≈ 1200 µM)	≥ 250 µg/mL	>1.43	≥ 250 µg/mL	≥ 250 µg/mL	≥ 250 µg/mL	–	–	–	–	–
COc1ccc2cc(COCCCc3cccnc3)oc(=O)c2c1	28.6 µg/mL (≈ 87.9 µM)	29.6 µg/mL (≈ 91 µM)	0.99	25 µg/mL (≈ 76.8 µM)	26.5 µg/mL (≈ 81.4 µM)	28 µg/mL (≈ 86.1 µM)	1.05	26.2 µg/mL (≈ 80.5 µM)	25.8 µg/mL (≈ 79.3 µM)	28.5 µg/mL (≈ 87.6 µM)	1.02	0.92	0.89	0.92	0.94
COc1ccc2cc(CCCOCCCc3cccnc3)oc(=O)c2c1	28.7 µg/mL (≈ 81.2 µM)	25.2 µg/mL (≈ 71.3 µM)	1.13	26.3 µg/mL (≈ 74.4 µM)	23.8 µg/mL (≈ 67.3 µM)	19.3 µg/mL (≈ 54.6 µM)	1.03	27 µg/mL (≈ 76.4 µM)	25 µg/mL (≈ 70.7 µM)	26.3 µg/mL (≈ 74.4 µM)	1.08	0.94	1.07	1.03	1.4
COc1ccc2cc(CO)oc(=O)c2c1	37.6 µg/mL (≈ 182 µM)	93.2 µg/mL (≈ 452 µM)	4.12	49.2 µg/mL (≈ 239 µM)	32.6 µg/mL (≈ 158 µM)	160 µg/mL (≈ 778 µM)	2.73	134 µg/mL (≈ 652 µM)	80.3 µg/mL (≈ 389 µM)	167 µg/mL (≈ 811 µM)	1.67	3.57	1.44	0.8	0.84
COc1ccc2c(c1)C(=O)OC(CCCO)C2 (racemic)	102 µg/mL (≈ 430 µM)	136 µg/mL (≈ 574 µM)	1.12	70.7 µg/mL (≈ 299 µM)	80.8 µg/mL (≈ 342 µM)	93.3 µg/mL (≈ 395 µM)	1.84	130 µg/mL (≈ 551 µM)	132 µg/mL (≈ 559 µM)	135 µg/mL (≈ 571 µM)	0.99	1.28	0.96	0.97	1.4
COc1ccc2cc(CCCSc3nnnn3-c3ccccc3)oc(=O)c2c1	51.1 µg/mL (≈ 130 µM)	≥ 250 µg/mL	>5.47	144 µg/mL (≈ 366 µM)	45.7 µg/mL (≈ 116 µM)	≥ 250 µg/mL	>1.73	≥ 250 µg/mL	≥ 250 µg/mL	43.3 µg/mL (≈ 110 µM)	–	>4.89	–	>5.77	–
COc1ccc2cc(CCCn3nnnc3-c3ccccc3)oc(=O)c2c1	224 µg/mL (≈ 619 µM)	≥ 250 µg/mL	>3.32	180 µg/mL (≈ 496 µM)	75.2 µg/mL (≈ 208 µM)	≥ 250 µg/mL	>1.39	≥ 250 µg/mL	≥ 250 µg/mL	67.4 µg/mL (≈ 186 µM)	–	>1.12	–	>3.71	–
